In the library only some 4.9% were active in any assay of this set; here they are far more common.
APP 5'UTR act = activators of APP 5'UTR luciferase reporter, primary screen, SH-SY5Y cells; SH-SY5Y APP 5'UTR luciferase reporter, luminescence; zero percent = DMSO vehicle wells; activation, % at 2 µM; 190,000 tested, 1% active; AID 1276, 2008;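 active means activation above a set limit, based on mean plus 3 SD of controls, cut at about 140% in these data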
STAT1 activator = STAT1 signaling activators, primary screen, cell-based, HTS, luciferase reporter | activation (% of control), % at 5.5 µM | 200,000 tested, 2.6% active | AID 932, 2007 | NIH 3T3 STAT1-luciferase reporter, IFN-gamma, luminescence; 100% = IFN-gamma alone, no compound;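 active means activation above the screen-wide mean activation plus 3 SD, cut at about 130% in these data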;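 further: raw ratio to IFN-gamma control signal so 100% means no change and 0% no light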
NF-kB neuron act = activators of NF-kB expression in neurons, primary screen, cell-based, HTS; human neuronal cells, NF-kB reporter expression; stronger effect = higher value; fold change at 12.5 µM; 190,000 tested, 1.6% active; AID 1239, 2008; in the data active means fold change above about 3.3
STAT1 blocker = STAT1 signaling inhibitors, primary screen, cell-based, HTS, luciferase reporter; NIH 3T3 STAT1-luciferase reporter, IFN-gamma, luminescence; inhibition, % at 5.5 µM; 200,000 tested, 0.35% active; AID 920, 2007;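 active means inhibition above a set limit, the mean inhibition across all tested compounds plus 3 SD, cut at about 34% in these data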;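 further: 0% = IFN-gamma with DMSO and 100% = IFN-gamma with 300 µM nifuroxazide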
STAT3 inh = IL-6 driven STAT3 reporter inhibitors, primary screen, U3A cells, luciferase, luminescence, MLSCN library; IL-6 STAT3-luciferase reporter; host cell line lacks STAT1; inhibition, % at 5.5 µM; 190,000 tested, 0.89% active; AID 862, 2007;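 active means inhibition above the mean inhibition across all screened compounds plus 3 SD, cut at about 44% in these data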;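 further: 0% = DMSO only wells and 100% = 100 µM nifuroxazide control wells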
STAT3 act = IL-6 driven STAT3 reporter potentiators, primary screen, U3A cells, luciferase, luminescence, MLSCN library | IL-6 STAT3-luciferase reporter; 100% = signal with IL-6 EC80 alone | AID 871, 2007 | activation (% of control), % at 5.6 µM | 190,000 tested, 0.91% active;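 active means activation above the screen-wide mean of compound activation plus 3 SD, cut at about 130% in these data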;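 further: 0% = background luminescence of wells with medium and substrate only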
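Material: STAT3-luciferase reporter U3A cells; Probe or stimulus: IL-6 (33 ng/mL); Incubation: compound pre-incubation 1 h before IL-6, then 6 h stimulation at 37 °C; Technique: luminescence from STAT3-driven luciferase reporter; Evaluation: % activation versus median of IL-6-stimulated wells; Controls: IL-6-only high control.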
The depositor's hits bear a star; / = no result given.

SMILES	APP 5'UTR act	STAT1 activator	NF-kB neuron act	STAT1 blocker	STAT3 inh	STAT3 act
C=CCc1ccc(OCc2ccc(C(=O)OC)o2)c(OC)c1	4	125	3.4*	-27	3	100
CC(=O)OCCCNc1cc(Sc2nc3ccccc3s2)c2nonc2c1[N+](=O)[O-]	2	132*	1.1	-34	-6	110
O=C(NCC1(c2ccccc2)CCOCC1)c1cccs1	-9	95	1.1	3	5	100
COc1ccc(C(=O)NCCSc2ccccn2)cc1	242*	153*	3.9*	-60	15	91
C/C(=N\Nc1ccccn1)c1ccc(N2CCOCC2)cc1	46	141*	3.1	-45	17	92
CCOc1ccccc1NC(=S)N(Cc1cc2ccc(C)cc2[nH]c1=O)CC1CCCN1CC (configuration not stated)	-8	84	1.1	18	2	99
CN(Cc1ccccc1)C(=O)COC(=O)C1CCN(S(=O)(=O)c2cccs2)CC1	4	96	1.1	4	-3	106
COC(=O)C1CCN(C(=O)CCCOc2ccccc2)CC1	146*	132*	2.8	-32	-18	117
CC(=C/c1ccc(C(C)C)cc1)/C=N/NC(=O)CSc1ccccn1	51	149*	0.84	-55	-40	134*
O=C(Nc1cnc2ccccc2c1)c1cccnc1	106	134*	3.6*	-38	22	89
O=C(NCC1CCCO1)c1ccc(NS(=O)(=O)c2ccccc2)cc1 (configuration not stated)	-3	99	1.3	-1	5	100
O=C(N/N=C/c1c[nH]c2ccccc12)c1ccn(Cc2ccc(Cl)cc2Cl)n1	8	95	1.1	6	-33	135*
O=S1(=O)CCN(Cc2ccc(Cl)c(C(F)(F)F)c2)CC1	-9	97	1	2	9	95
Cc1nn(C(=O)c2cc3sccc3[nH]2)c(C)c1C	38	138*	2.8	-41	-50	143*
Cc1cc(C)c(C#N)c(SCSCc2ccccc2)n1	-4	104	1	-4	20	87
COc1ccc2nc(-c3ccc(N)cc3)[nH]c2c1	-39	98	1.7	2	42	66
COC(=O)C(C)n1cnc2c(cnn2-c2ccc(Cl)cc2)c1=O (configuration not stated)	6	129*	1.2	-32	8	98
COn1c(-n2nc(C)cc2C)nc2ccccc2c1=O	-5	100	1.1	0	2	103
O=C(Cc1sc(Nc2ccccc2)nc1-c1ccccc1)NCc1ccccn1	8	130*	1.4	-30	-2	106
COC(=O)c1[nH]nc(C(=O)OC(C)(C)C)c1-c1ccccc1	-8	81	0.9	21	6	98
O=C(NC(NCc1cccnc1)C(Cl)(Cl)Cl)c1cccc2ccccc12 (configuration not stated)	2	108	0.98	-9	0	101
Cc1ccccc1-c1nc2cc(N)ccc2o1	63	141*	4*	-45	20	88
O=C(c1cnccn1)N1CCc2c([nH]c3ccccc23)C1c1cccc(Cl)c1 (configuration not stated)	-5	95	0.9	4	-32	132
c1ccc(-c2noc(-c3ccc4ccccc4c3)n2)nc1	-49	18	0.2	88*	113*	9
CC(CC(=O)Nc1nc2ccccc2[nH]1)c1ccccc1 (configuration not stated)	123	145*	2.5	-44	-9	109
SMILES	APP 5'UTR act	STAT1 activator	NF-kB neuron act	STAT1 blocker	STAT3 inh	STAT3 act
CC(NC(=O)/C=C/c1ccco1)c1nc2ccccc2n1Cc1ccccc1F (configuration not stated)	-3	99	1.1	1	-6	107
CCCCN(C(=O)c1ccc(NC(=O)C(C)C)cc1)c1ccccc1	-3	110	1.3	-14	11	95
Clc1cccc(Cl)c1CNc1ccc(N2CCCC2)cc1	-6	89	1	10	4	102
CCc1ccc(C2CC(=O)N(c3ccc(F)cc3)C3=C2C(=O)OC3)cc1 (configuration not stated)	28	97	1.1	1	1	105
COc1ccc(N2CCN(C(=O)c3cc4c(-c5ccc(Cl)cc5)nn(C)c4s3)CC2)cc1	2	90	0.56	12	-30	133*
COC1=C(Nc2ccccc2)C(=O)c2ccccc2C1=O	14	114	1.2	-15	-38	134*
CC(=O)c1cnc(Nc2cccc(Cl)c2Cl)s1	69	136*	2	-41	15	96
Cc1ccc(NC(=O)C(=O)Nc2ccc(C)cn2)nc1	23	117	2.6	-21	12	95
O=C(Nc1cccc(NC(=O)c2cccs2)c1)c1ccco1	-4	100	1	0	8	96
CCc1ccc(-c2c(C)sc(NC(C)=O)c2C(N)=O)cc1	17	103	0.93	-3	4	102
c1csc(CNc2ncnc3sccc23)c1	-3	77	/	25	66*	49
CN1N=C(/C=C/c2ccccc2)CCC1=O	58	122	1.8	-23	13	91
CC(C)(C)c1cc(N)on1	-2	95	1.2	5	-6	104
CCOC(=O)c1c(NC(=S)NCC2CCCO2)sc(C)c1C (configuration not stated)	13	98	0.97	2	-6	109
O=C(N/N=C/c1ccc([N+](=O)[O-])cc1)c1[nH]ncc1Br	94	131*	1.6	-36	16	90
CN(C1=NS(=O)(=O)c2ccccc21)c1ccc(OC(=O)c2ccncc2)cc1	5	100	1	-2	4	99
CC(=O)Oc1ccc(Cl)cc1/C=C/c1ccc2ccccc2n1	88	95	7.3*	5	-21	124
O=C(/C=C/c1ccc2c(c1)OCO2)c1ccc(F)cc1	20	108	1.6	-8	-3	100
CC1=C(C(=O)OC(C)(C)C)C(c2cccs2)NC(=O)N1 (configuration not stated)	10	92	1.2	9	2	101
COc1nc(-c2ccccc2)nc(C)c1CC(=O)O	-9	99	1	0	1	104
Cc1[nH][nH]c(=O)c1C(c1c(C)[nH][nH]c1=O)c1cn(Cc2ccccc2Cl)c2ccccc12	-49	104	0.81	-5	-17	117
Cc1cc(C(=O)CSc2n[nH]c(N)n2)c(C)n1-c1cccc(F)c1	20	103	1.4	-4	15	93
COc1cccc(C(=O)O/N=C(\N)c2ccncc2)c1	106	139*	2.5	-42	5	99
Cc1ccc2c(Cl)c(C(=O)Nc3cc(C)on3)sc2c1	48	132*	2.9	-35	1	100

Compound activity from PubChem.
